# In the library only some 2.3% were active in any assay of this set; here they are far more common.
# TRPC6 inh: inhibitors of mouse TRPC6 channel. 1.1% of 310,000 active. AID 2553. Q61143. HEK293-TRPC6, membrane potential dye, ACh-evoked depolarization; stronger effect = lower value. B-score at 10 µM;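 active = B-score under library mean minus 3 SD, initial fluorescence not abnormally high, positive integrated signal ratio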;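 also: B-score derived from integrated fluorescence ratio over the kinetic read; more negative B-score means stronger inhibition of depolarization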
# Target sequence (Q61143 whole entry, looked up): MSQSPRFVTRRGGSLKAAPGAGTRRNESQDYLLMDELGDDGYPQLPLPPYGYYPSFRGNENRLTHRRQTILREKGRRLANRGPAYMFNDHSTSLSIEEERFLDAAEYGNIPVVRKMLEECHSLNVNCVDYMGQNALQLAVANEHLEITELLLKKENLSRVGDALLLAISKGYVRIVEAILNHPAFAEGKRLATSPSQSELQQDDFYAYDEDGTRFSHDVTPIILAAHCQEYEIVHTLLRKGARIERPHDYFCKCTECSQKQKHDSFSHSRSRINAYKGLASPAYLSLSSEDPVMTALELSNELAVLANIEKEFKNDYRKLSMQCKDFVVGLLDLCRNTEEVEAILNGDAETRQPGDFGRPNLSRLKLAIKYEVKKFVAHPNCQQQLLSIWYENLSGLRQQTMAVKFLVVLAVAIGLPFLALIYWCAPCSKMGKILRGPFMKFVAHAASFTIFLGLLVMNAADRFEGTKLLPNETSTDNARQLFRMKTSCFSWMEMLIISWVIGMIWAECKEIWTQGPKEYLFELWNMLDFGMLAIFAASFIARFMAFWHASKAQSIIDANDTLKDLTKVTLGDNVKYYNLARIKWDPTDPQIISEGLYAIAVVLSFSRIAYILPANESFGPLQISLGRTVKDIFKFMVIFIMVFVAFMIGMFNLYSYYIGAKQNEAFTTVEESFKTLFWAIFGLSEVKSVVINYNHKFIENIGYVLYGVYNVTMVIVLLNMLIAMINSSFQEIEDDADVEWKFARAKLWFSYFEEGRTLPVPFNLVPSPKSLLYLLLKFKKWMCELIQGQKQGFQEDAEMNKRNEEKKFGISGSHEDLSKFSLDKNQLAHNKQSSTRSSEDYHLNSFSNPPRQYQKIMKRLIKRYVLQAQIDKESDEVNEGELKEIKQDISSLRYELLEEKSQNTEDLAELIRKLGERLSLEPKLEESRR
# TRPC6 activator: activators of mouse TRPC6 channel | AID 2550 | 0.13% of 310,000 active | HEK293-TRPC6 membrane potential dye fluorescence; stronger effect = higher value | Q61143 | B-score at 10 µM;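 active = B-score of the integrated fluorescence ratio above library mean plus 3 SD, and starting fluorescence ratio within library mean plus 5 SD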;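 also: higher score means more depolarization so channel activation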
# TRPC4 inh: blocks the mouse TRPC4 cation channel; AID 2247; HEK293 TRPC4beta/mu-opioid, DAMGO-evoked Fluo4 calcium flux; stronger effect = lower value; Q9QUQ5; B-score at 10 µM; 0.39% of 300,000 active;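 active = B-score over 3 SD under the library average, no early fluorescence shift, positive overall ratio signal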
#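 System: stable TRPC4beta/mu-opioid receptor HEK293 cells; Dosing: single-point compound dosing; Measured by: Fluo4 Ca2+ flux fluorescence; Read-out basis: per-well B score of integrated baseline-normalized Fluo4 ratio.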
# TRPC4 potent: allosteric potentiators of mouse TRPC4 channel; Q9QUQ5; B-score at 10 µM; HEK293 TRPC4beta/mu-opioid, DAMGO EC20, Fluo-4 Ca2+ flux; stronger effect = higher value; 0.42% of 310,000 active; AID 2227;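 active = B-score of calcium response area above 5 SD of library B-scores, with initial fluorescence ratio within 5 SD of library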;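 also: B-score of integrated fluorescence ratio over time as area under calcium response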
# TRPC4 act: TRPC4 (mouse) channel activation; Q9QUQ5; HEK293 TRPC4beta/mu-opioid, Fluo4 calcium fluorescence; stronger effect = higher value; B-score at 10 µM; 0.49% of 310,000 active; AID 2237;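 active = B-score above 5 SD of library B-scores, and initial fluorescence ratio not above library mean plus 5 SD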;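 also: positive B-score marks a calcium rise read as TRPC4 activation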
#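 Test system: HEK293 cells stably co-expressing mouse TRPC4beta and mu-opioid receptor | Schedule: Fluo4 dye loading 45 min at room temperature, 110 s recording | Measured by: Kinetic Fluo4 calcium fluorescence, 5 s baseline at 1 Hz | Evaluation: B score of integrated ratio | Controls: Buffer (low) and maximal DAMGO (high)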
# TRPC4 sel inh 2: second selectivity test of TRPC6 inhibitors: effect on mouse TRPC4. 42% of 920 active. shares compounds with TRPC6 inh. inhibition, % at 10 µM. HEK293 TRPC4/MOR, membrane potential dye fluorescence; channel activated by saturating DAMGO dose. AID 2776;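 active = compounds whose fluorescence signal differed from control wells by over 3 SD, either direction, in both duplicate plates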
# TRPC4 spec: tests whether TRPC6 inhibitors also affect mouse TRPC4; activity change, negative = inhibition, % at 10 µM; 61% of 920 active; HEK293 TRPC4/mu-opioid, membrane potential fluorescence; shares compounds with TRPC6 inh;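 active = rise or fall in signal beyond 3 SD of buffer-only wells in both replicate plates, either sign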;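 also: integrated kinetic ratio of fluorescence range over baseline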
# HEK293 MPD ctr 2-1: second counter-screen for TRPC6 inhibitors: parental HEK293 cells. shares compounds with TRPC6 inh. parental HEK293 membrane potential dye fluorescence; maximal acetylcholine challenge after compound addition. signal change vs control, % at 10 µM. 31% of 920 active. AID 2779;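 active = membrane potential signal moving either way by over 3 SD of the maximum-effect control, in both duplicate plates, meaning non-specific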
# HEK293 MPD ctr-1: parental HEK293 nonspecific activity of TRPC6 inhibitors. shares compounds with TRPC6 inh. parental HEK293 membrane potential dye fluorescence. membrane potential signal change, % at 10 µM. 60% of 920 active. AID 2780;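 active = membrane potential signal shifting up or down by more than 3 SD of buffer-only wells, on both duplicate plates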
# HEK293 MPD ctr-2: counter-screen for TRPC6 modulators: effect in parental HEK293 cells. shares compounds with TRPC6 inh. membrane potential dye fluorescence. membrane potential signal change, % at 10 µM. 51% of 2,400 active;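 active = membrane potential signal moves up or down beyond 5 SD from buffer-only wells, on both duplicate plates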
# HEK293 MPD ctr 2-2: parental HEK293 nonspecific activity of TRPC6 modulators, second screen; shares compounds with TRPC6 inh; membrane potential dye fluorescence; after compound, maximal acetylcholine stimulation; inhibition, % at 10 µM; 14% of 2,400 active;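 active = membrane potential signal drops by more than 5 SD from the mean control signal, in both duplicate plates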;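 also: plate controls were acetylcholine ECmax control wells for no effect and buffer only wells for full effect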
# TRPC4/MOR mod: tests whether TRPC6 modulators also affect mouse TRPC4; shares compounds with TRPC6 inh; HEK293 TRPC4/mu-opioid, membrane potential fluorescence; percent change from control (negative = decrease, positive = increase), % at 10 µM; 69% of 2,400 active;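 active = membrane potential signal moved up or down beyond 5 SD of buffer control wells, in both duplicate plates, actives on both sides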;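 also: plate controls were assay buffer wells for no effect and DAMGO maximal-effect wells for full effect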
# TRPC4/MOR inh 2: second check of whether TRPC6 modulators also affect mouse TRPC4 | HEK293 TRPC4/mu-opioid, membrane potential dye fluorescence; stimulated with maximal-effect DAMGO | inhibition, % at 10 µM | shares compounds with TRPC6 inh | 55% of 2,400 active | AID 488928;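 active = drop in membrane potential signal beyond 5 SD of the control wells in both duplicate plates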;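 also: TRPC4 counter screen for TRPC6 hits run under conditions tuned for TRPC6 not TRPC4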
# TRPC6 inh conf: confirmation of mouse TRPC6 inhibitors; shares compounds with TRPC6 inh; inhibition, % at 10 µM; 43% of 3,300 active; HEK293-TRPC6, membrane potential dye, ACh-evoked depolarization;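 active = fluorescence ratio falls more than 5 SD below the full-stimulation control mean, in both duplicate runs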;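 also: integrated fluorescence ratio of peak minus minimum over baseline after agonist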
# TRPC6 act conf: confirmation of mouse TRPC6 activators. 11% of 2,800 active. shares compounds with TRPC6 inh. HEK293-TRPC6 membrane potential dye fluorescence, FDSS. activation, % at 10 µM. AID 488961;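 active = ratio signal rise beyond 5 SD above unstimulated control wells' mean, seen in both duplicate runs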;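 also: plate controls were buffer EC0 wells for no effect and acetylcholine ECmax response for full effect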
# * marks the source's active call; other numbers are inactive results; i = inactive; · = not tested or not shown.
SMILES,TRPC6 inh,TRPC6 activator,TRPC4 inh,TRPC4 potent,TRPC4 act,HEK293 MPD ctr-2,HEK293 MPD ctr 2-2,TRPC4/MOR mod,TRPC4/MOR inh 2,TRPC6 inh conf,TRPC6 act conf,others
CN(C)CCCN(C(=O)c1cc(Cl)sc1Cl)c1nc2cc3c(cc2s1)OCO3,-5.07*,i,i,i,i,i,55.0%*,i,91.0%*,61.0%*,i,
O=C(O)CCC(=O)N1N=C(c2ccccc2)CC1c1cccs1 (stereo not given),i,i,i,i,i,·,·,·,·,·,·,
COc1cccc(C(=O)NCCS(=O)(=O)NCCCc2ccccc2)c1,i,i,i,i,i,·,·,·,·,·,·,
Cc1ccc2c(Cl)c(C)c(N3CCCC3)nc2n1,-5.71*,i,i,i,i,-243.5%*,70.0%*,-40.5%*,52.0%*,54.0%*,i,
COc1ccc(C2C(C(N)=O)=C(C)Nc3nc(CCCO)nn32)cc1OC (stereo not given),-5.88*,i,i,i,i,i,i,i,i,i,i,
Cc1nc2cc(NC(=O)N3CCCC3)ccc2n1C,i,i,i,i,i,·,·,·,·,·,·,
COC(=O)c1ccc2c(c1)C(C)(C)C(/C=C/c1ccccc1O)=[N+]2C,-10.3*,i,i,i,i,410.0%*,199.0%*,-207.5%*,99.0%*,106.5%*,i,
COc1ccc(N2C(=O)CSC2c2ccc3c(c2)OCO3)cc1 (stereo not given),-7.54*,i,i,i,i,·,·,·,·,i,i,TRPC4 sel inh 2=i;TRPC4 spec=i;HEK293 MPD ctr 2-1=i;HEK293 MPD ctr-1=i
CCC(C)c1ccccc1NC(=O)C(C)OC(=O)c1ccco1 (stereo not given),i,i,i,i,i,·,·,·,·,·,·,
Cc1cc(NS(=O)(=O)c2ccc(NC(=O)CSc3nc4ncc(Br)cc4[nH]3)cc2)nc(C)n1,i,i,i,i,i,·,·,·,·,·,·,
CN(C)c1ccc(N=Nc2cccc3ccoc23)cc1,-5.75*,i,i,i,i,i,i,i,41.0%*,i,i,
COc1ccc(C2Nc3ccccc3C(=O)N2C2CCCCC2)cc1 (stereo not given),i,i,i,i,i,·,·,·,·,·,·,
O=C(CN1CCOCC1)Nc1c2c(nc3ccccc13)N(Cc1ccccc1)CC2,i,i,i,i,i,·,·,·,·,·,·,
Cc1cc2c(cc1S(=O)(=O)Nc1ccc(OC(F)(F)F)cc1)OCC(=O)N2,i,i,i,i,i,·,·,·,·,·,·,
CC(C)(C)C(=O)Nc1cc(S(=O)(=O)N2CCCCC2)ccc1N1CCCCC1,-10.5*,15.7*,i,i,i,179.5%*,i,19.5%*,i,43.0%*,74.5%*,
Oc1ccccc1/C=N/Nc1cc(N2CCCC2)nc(N2CCCC2)n1,-5.2*,i,i,i,i,i,i,16.0%*,i,i,·,
COc1ccc(OC)c(/C=N/NC(=O)CSc2cc(C)nc3c(OC)cccc23)c1,i,i,i,i,i,·,·,·,·,·,·,
CCCCN(CC)CCNC(=O)c1cc2c(=O)[nH]c3ccc(C)cc3c2s1,-6.27*,i,i,i,i,186.5%*,i,35.0%*,i,59.5%*,·,
CCOC(=O)c1ccc(NC(=O)CCNS(=O)(=O)c2cc(Br)cnc2N)cc1,-6.92*,i,i,i,i,i,i,-19.5%*,i,79.0%*,i,
COCCNc1c2c(nc3ccccc13)CCC2,-5.16*,i,-6*,i,i,-144.0%*,i,-26.0%*,52.5%*,46.0%*,i,
CCCCOc1ccc(Br)cc1CSC(=N)N,-6.94*,i,i,i,i,·,·,·,·,76.5%*,i,TRPC4 sel inh 2=18.5%*;TRPC4 spec=4.3%*;HEK293 MPD ctr 2-1=i;HEK293 MPD ctr-1=6.7%*
N=c1c2c3c(sc2ncn1Nc1ccccc1)CCC3,-5.28*,i,i,i,i,i,i,-8.5%*,51.5%*,51.0%*,i,
NC(=O)C[N+]1(CC#CC(O)(c2ccccc2)c2ccccc2)CCCC1,i,i,i,i,i,·,·,·,·,·,·,
CCOc1ccc(N2C(=O)C3=C(C(c4ccc(Cl)cc4)=NCCN3)C2c2cccnc2)cc1 (stereo not given),i,i,i,i,i,·,·,·,·,·,·,
CCOc1ccc(CCNC(=O)COC(=O)c2ccc(Br)o2)cc1OCC,i,i,i,i,i,·,·,·,·,·,·,
CCOC(=O)c1ccc(NC(=S)N(CCCN2CCCCCC2)Cc2ccco2)cc1,-5.71*,i,i,i,i,i,i,i,77.0%*,55.5%*,i,
CN(C)CCCN(C(=O)c1ccco1)c1nc2ccc(F)cc2s1,-5.57*,i,i,i,i,-149.5%*,78.5%*,-39.0%*,84.5%*,63.5%*,i,
Cc1ccccc1Nc1nc(N)c2ccccc2n1,-6.75*,i,i,i,i,·,·,·,·,70.1%*,i,TRPC4 sel inh 2=31.5%*;TRPC4 spec=-25.8%*;HEK293 MPD ctr 2-1=35.5%*;HEK293 MPD ctr-1=-330.5%*
Cc1cc(NCCO)c2cc(O)ccc2n1,-7.85*,i,i,i,i,-251.5%*,i,-47.0%*,38.0%*,53.5%*,i,
COCCCNC(=S)N1CCCN(c2nc3cc(C)c(C)cc3cc2C#N)CC1,-5.19*,i,i,i,i,i,i,i,i,60.5%*,·,
